Laboratory results reported in ChEMBL document CHEMBL1671627, “Increasing trends in antimicrobial resistance among clinically important anaerobes and Bacteroides fragilis isolates causing nosocomial infections: emerging resistance to carbapenems” (2008).
≈ marks a conversion by molar mass, not a printed value.

Legend:
[1] = test system: Bacteroides thetaiotaomicron; assay: Antibacterial activity against beta-lactamase producing Bacteroides thetaiotaomicron assessed as resistant isolates by CLSI agar dilution method in presence of clavulanate; assay type: functional
In short: (§1)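 207 nonduplicate anaerobic blood isolates from patients with bloodstream infections at NTUH, collected January–December 2006. MICs were determined by agar dilution following CLSI guidelines. Inocula were applied with a Steers replicator onto supplemented Brucella blood agar and incubated 48 h at 35°C in an anaerobic chamber. MIC was the lowest concentration inhibiting growth. B. fragilis ATCC 25285, B. thetaiotaomicron ATCC 29741 and E. lentum ATCC 43055 served as controls in each run.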

Phocaeicola vulgatus [2] = assay: Antibacterial activity against beta-lactamase producing Bacteroides vulgatus by CLSI agar dilution method in presence of clavulanate; assay type: functional
In short: (§2)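 CLSI agar dilution MICs for anaerobic blood isolates (nonduplicate) collected from bloodstream-infection patients at a Taiwanese tertiary hospital, January–December 2006. Isolates were spotted by Steers replicator onto supplemented Brucella blood agar and incubated anaerobically for 48 h at 35°C. MIC was the lowest drug concentration inhibiting growth. Each run included B. fragilis ATCC 25285, B. thetaiotaomicron ATCC 29741 and E. lentum ATCC 43055 as quality-control strains.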

Phocaeicola vulgatus [3] = assay: Antibacterial activity against beta-lactamase producing Bacteroides vulgatus assessed as susceptible isolates by CLSI agar dilution method in presence of clavulanate; assay type: functional; in short: as §2
Bacteroides uniformis = assay: Antibacterial activity against beta-lactamase producing Bacteroides uniformis by CLSI agar dilution method in presence of clavulanate; assay type: functional
In short: (§3)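 Agar dilution per CLSI guidelines on nonduplicate anaerobic bloodstream isolates collected at NTUH, January to December 2006. Isolates were spotted by Steers replicator onto supplemented Brucella blood agar and incubated anaerobically for 48 h at 35°C. MIC was the lowest drug concentration that inhibited growth. B. fragilis ATCC 25285, B. thetaiotaomicron ATCC 29741 and E. lentum ATCC 43055 were run as QC in each run.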

Bacteroides caccae [4] = assay: Antibacterial activity against beta-lactamase producing Bacteroides caccae assessed as susceptible isolates by CLSI agar dilution method in presence of clavulanate; assay type: functional; in short: as §3
Fusobacterium nucleatum [5] = assay: Antibacterial activity against Fusobacterium nucleatum by CLSI agar dilution method in presence of clavulanate; assay type: functional; in short: as §3
Prevotella bivia [6] = assay: Antibacterial activity against Prevotella bivia by CLSI agar dilution method in presence of clavulanate; assay type: functional; in short: as §3
Prevotella intermedia [7] = assay: Antibacterial activity against Prevotella intermedia by CLSI agar dilution method in presence of clavulanate; assay type: functional; in short: as §3
[8] = test system: Prevotella melaninogenica; assay: Antibacterial activity against Prevotella melaninogenica by CLSI agar dilution method in presence of clavulanate; assay type: functional; in short: as §3
[9] = test system: Prevotella melaninogenica; assay: Antibacterial activity against Prevotella melaninogenica assessed as susceptible isolates by CLSI agar dilution method in presence of clavulanate; assay type: functional; in short: as §3
Prevotella bivia [10] = assay: Antibacterial activity against Prevotella bivia assessed as resistant isolates by CLSI agar dilution method in presence of clavulanate; assay type: functional; in short: as §1
[11] = test system: Prevotella melaninogenica; assay: Antibacterial activity against Prevotella melaninogenica assessed as resistant isolates by CLSI agar dilution method in presence of clavulanate; assay type: functional; in short: as §1
[12] = test system: Clostridium paraputrificum; assay: Antibacterial activity against beta-lactamase producing Clostridium paraputrificum assessed as resistant isolates by CLSI agar dilution method in presence of clavulanate; assay type: functional; in short: as §1
[13] = test system: Peptostreptococcus anaerobius; assay: Antibacterial activity against beta-lactamase producing Peptostreptococcus anaerobius assessed as resistant isolates by CLSI agar dilution method in presence of clavulanate; assay type: functional; in short: as §1
Finegoldia magna [14] = assay: Antibacterial activity against beta-lactamase producing Finegoldia magna assessed as susceptible isolates by CLSI agar dilution method in presence of clavulanate; assay type: functional; in short: as §2
Finegoldia magna [15] = assay: Antibacterial activity against beta-lactamase producing Finegoldia magna assessed as resistant isolates by CLSI agar dilution method in presence of clavulanate; assay type: functional; in short: as §1
Bacteroides fragilis [16] = assay: Antibacterial activity against Bacteroides fragilis assessed as susceptible isolates by CLSI agar dilution method; assay type: functional
Bacteroides fragilis [17] = assay: Antibacterial activity against Bacteroides fragilis assessed as resistant isolates by CLSI agar dilution method in presence of Tazobactam; assay type: functional; in short: as §1
Phocaeicola vulgatus [18] = assay: Antibacterial activity against beta-lactamase producing Bacteroides vulgatus assessed as resistant isolates by CLSI agar dilution method; assay type: functional
Phocaeicola vulgatus [19] = assay: Antibacterial activity against beta-lactamase producing Bacteroides vulgatus assessed as susceptible isolates by CLSI agar dilution method in presence of Tazobactam; assay type: functional; in short: as §2
Bacteroides caccae [20] = assay: Antibacterial activity against beta-lactamase producing Bacteroides caccae by CLSI agar dilution method; assay type: functional
Fusobacterium varium [21] = assay: Antibacterial activity against Fusobacterium varium by CLSI agar dilution method; assay type: functional
[22] = test system: Fusobacterium necrophorum; assay: Antibacterial activity against Fusobacterium necrophorum by CLSI agar dilution method; assay type: functional
Fusobacterium nucleatum [23] = assay: Antibacterial activity against Fusobacterium nucleatum assessed as susceptible isolates by CLSI agar dilution method; assay type: functional
Fusobacterium mortiferum = assay: Antibacterial activity against Fusobacterium mortiferum assessed as susceptible isolates by CLSI agar dilution method; assay type: functional
Fusobacterium varium [24] = assay: Antibacterial activity against Fusobacterium varium assessed as susceptible isolates by CLSI agar dilution method in presence of Tazobactam; assay type: functional; in short: as §3
Prevotella buccae [25] = assay: Antibacterial activity against Prevotella buccae by CLSI agar dilution method in presence of Tazobactam; assay type: functional; details: Segatella buccae; in short: as §3
[26] = test system: Prevotella melaninogenica; assay: Antibacterial activity against Prevotella melaninogenica by CLSI agar dilution method in presence of Tazobactam; assay type: functional; in short: as §3
Prevotella buccae [27] = assay: Antibacterial activity against Prevotella buccae assessed as susceptible isolates by CLSI agar dilution method; assay type: functional, Segatella buccae
Prevotella bivia [28] = assay: Antibacterial activity against Prevotella bivia assessed as susceptible isolates by CLSI agar dilution method; assay type: functional
Prevotella intermedia [29] = assay: Antibacterial activity against Prevotella intermedia assessed as susceptible isolates by CLSI agar dilution method; assay type: functional
Veillonella parvula = assay: Antibacterial activity against Veillonella parvula by CLSI agar dilution method; assay type: functional
Clostridium perfringens = assay: microbe, parasite or virus in culture; assay type: functional
Clostridium tertium [30] = assay: Antibacterial activity against beta-lactamase producing Clostridium tertium by CLSI agar dilution method; assay type: functional
Clostridium septicum = assay: Antibacterial activity against beta-lactamase producing Clostridium septicum by CLSI agar dilution method in presence of Tazobactam; assay type: functional; in short: as §2
Clostridium tertium [31] = assay: Antibacterial activity against beta-lactamase producing Clostridium tertium assessed as resistant isolates by CLSI agar dilution method; assay type: functional
Parvimonas micra [32] = assay: Antibacterial activity against beta-lactamase producing Micromonas micros by CLSI agar dilution method; assay type: functional
Parvimonas micra [33] = assay: Antibacterial activity against beta-lactamase producing Micromonas micros assessed as resistant isolates by CLSI agar dilution method; assay type: functional
[34] = test system: Peptoniphilus asaccharolyticus; assay: Antibacterial activity against beta-lactamase producing Peptoniphilus asaccharolyticus assessed as resistant isolates by CLSI agar dilution method; assay type: functional

`CC1(C)S[C@@H]2[C@H](NC(=O)[C@H](N)c3ccc(O)cc3)C(=O)N2[C@H]1C(=O)O` [AMOXICILLIN] gave an Activity [1] of 33%, an MIC50 (Phocaeicola vulgatus [2]) of 8 µg/mL and an MIC90 (Phocaeicola vulgatus [2]) of 32 µg/mL. It also gave an Activity (Phocaeicola vulgatus [3]) of 53%, an MIC50 (Bacteroides uniformis) of 8 µg/mL and an MIC90 (Bacteroides uniformis) of 32 µg/mL. The Activity (Bacteroides caccae [4]) was 53%, the MIC50 (Fusobacterium nucleatum [5]) was 2 µg/mL and the MIC90 (Fusobacterium nucleatum [5]) was 4 µg/mL. The MIC50 (Prevotella bivia [6]) was 4 µg/mL, the MIC90 (Prevotella bivia [6]) was 16 µg/mL and the MIC50 (Prevotella intermedia [7]) was 4 µg/mL. The MIC90 (Prevotella intermedia [7]) was 16 µg/mL, the MIC50 [8] was 4 µg/mL and the MIC90 [8] was 16 µg/mL. For the same compound, the Activity [9] was 81%, the Activity (Prevotella bivia [10]) was 6% and the Activity [11] was 6%. The Activity [12] was 4%, the Activity [13] was 3% and the Activity (Finegoldia magna [14]) was 94%. The Activity (Finegoldia magna [15]) was 3%.
Compound `CCN1CCN(C(=O)N[C@@H](C(=O)N[C@@H]2C(=O)N3[C@@H]2SC(C)(C)[C@@H]3C(=O)O)c2ccccc2)C(=O)C1=O` [PIPERACILLIN] has an Activity (Bacteroides fragilis [16]) of 62%, an Activity (Bacteroides fragilis [17]) of 2% and an Activity (Phocaeicola vulgatus [18]) of 65%. It also gave an Activity (Phocaeicola vulgatus [19]) of 96%, an MIC50 (Bacteroides caccae [20]) of over 128 µg/mL and an MIC90 (Bacteroides caccae [20]) of over 128 µg/mL. For the same compound, the MIC50 (Fusobacterium varium [21]) was 2 µg/mL (≈ 3.86 µM), the MIC90 (Fusobacterium varium [21]) was 8 µg/mL (≈ 15.5 µM) and the MIC50 [22] was 2 µg/mL (≈ 3.86 µM). For the same compound, the MIC90 [22] was 8 µg/mL (≈ 15.5 µM), the Activity (Fusobacterium nucleatum [23]) was 90% and the Activity (Fusobacterium mortiferum) was 90%. It also gave an Activity (Fusobacterium varium [24]) of 100%, an MIC (Prevotella buccae [25]) of 0.03 µg/mL and an MIC50 (Prevotella buccae [25]) of 0.03 µg/mL. It also gave an MIC90 (Prevotella buccae [25]) of 1 µg/mL, an MIC [26] of 0.03 µg/mL and an MIC50 [26] of 0.03 µg/mL. For the same compound, the MIC90 [26] was 1 µg/mL, the Activity (Prevotella buccae [27]) was 71% and the Activity (Prevotella bivia [28]) was 71%. The Activity (Prevotella intermedia [29]) was 71%, the MIC (Veillonella parvula) was 1 µg/mL (≈ 1.93 µM) and the MIC50 (Clostridium perfringens) was 0.25 µg/mL (≈ 0.483 µM). The MIC90 (Clostridium perfringens) was 2 µg/mL (≈ 3.86 µM), the MIC50 (Clostridium tertium [30]) was 0.25 µg/mL (≈ 0.483 µM) and the MIC90 (Clostridium tertium [30]) was 2 µg/mL (≈ 3.86 µM). It also gave an MIC50 (Clostridium septicum) of 0.5 µg/mL, an MIC90 (Clostridium septicum) of 2 µg/mL and an Activity (Clostridium tertium [31]) of 0%. The MIC50 (Parvimonas micra [32]) was 0.12 µg/mL (≈ 0.232 µM), the MIC90 (Parvimonas micra [32]) was 8 µg/mL (≈ 15.5 µM) and the Activity (Parvimonas micra [33]) was 3%. It also gave an Activity [34] of 3%.
